In PMC11455733 (Drugs in R&D, 2024):

What was measured:
[1] = 10-day daily IP administration, body weight; assay type: in vivo, C57BL/6 mice
Summary of the method: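 Body weights were recorded daily and again on day 11, before euthanasia. Mice were C57BL/6 of both sexes (7–12 weeks; n = 8 per group, equal males and females), with sex data combined. Dosing was IP once daily for 10 days with vehicle (DMSO diluted 10%/90% vol/vol in 0.5% Methocel/0.9% NaCl) or test compound. Groups were compared by ANOVA followed by unpaired t test.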

[2] = test system: IL-1β, IL-6, and TNFα in total lung homogenates; assay: 10-day daily IP administration, lung cytokines by ELISA; assay type: in vivo, C57BL/6 mice; details: 20.0 mg/kg IP daily for 10 days, day 11, vs vehicle
Summary of the method: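 On day 11, IL-1β, IL-6 and TNFα were measured by mouse ELISA kits in total lung homogenates. Mice were C57BL/6 of both sexes (7–12 weeks; n = 8 per group), given daily IP vehicle (DMSO/0.5% Methocel in 0.9% NaCl, 10%/90% vol/vol) or test compound for 10 days. Analysis was ANOVA followed by unpaired t test.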

[3] = test system: Col1a1 and Fn mRNA in total lung RNA; assay: 10-day daily IP administration, lung extracellular matrix mRNA by qPCR; assay type: in vivo, C57BL/6 mice; details: 20.0 mg/kg IP daily for 10 days, day 11, vs vehicle
Summary of the method: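 Lung tissue was taken on day 11, after 10 days of daily IP vehicle (DMSO/0.5% Methocel-saline) or test compound in male and female C57BL/6 mice (n = 8 per group). Tissue was lysed and RNA purified with genomic DNA removal. cDNA was made with oligo(dT) plus random hexamers, then SYBR green real-time PCR was run. Col1a1 and Fn were expressed as ratios to B2M.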

[4] = 10-day daily IP administration, serum chemistry; assay type: in vivo, C57BL/6 mice; details: 20.0 mg/kg IP daily for 10 days, day 11, vs vehicle
Summary of the method: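 Serum was prepared from postmortem blood on day 11 and analysed on a chemistry analyser per the manufacturer's instructions. Mice were C57BL/6 of both sexes (7–12 weeks; n = 8 per group), dosed IP daily for 10 days with vehicle (DMSO/0.5% Methocel in 0.9% NaCl, 10%/90% vol/vol) or test compound. Analysis was ANOVA, then unpaired t test.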

[5] = 10-day daily IP administration, complete blood count; assay type: in vivo, C57BL/6 mice; details: 20.0 mg/kg IP daily for 10 days, day 11, vs vehicle
Summary of the method: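 Blood was collected postmortem on day 11 and run on a veterinary haematology analyser for complete blood count. Mice were male and female C57BL/6 (7–12 weeks; n = 8 per group), dosed IP daily for 10 days with vehicle (DMSO/0.5% Methocel in saline, 10%/90% vol/vol) or test compound. Analysis was ANOVA, then unpaired Student t test.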

lung, liver, and kidney = assay: 10-day daily IP administration, H&E histology scoring; assay type: in vivo, C57BL/6 mice; details: 20.0 mg/kg IP daily for 10 days, all parameters
Summary of the method: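 Male and female C57BL/6 mice (7–12 weeks; n = 8 per group, equal sexes) got IP vehicle (DMSO then 0.5% Methocel in 0.9% NaCl, 10%/90% vol/vol) or test compound daily from day 0 for 10 days. On day 11, organs were fixed in 10% neutral formalin and paraffin-embedded. 5 μm H&E sections were graded blindly by a pathologist over the whole section area.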

[6] = Solubility in water or saline; assay type: physicochemical
EphB2 = details: cited from earlier work
[7] = within normal published parameters

SMILES: CCN1CCN(Cc2ccc(NC(=O)c3ccc(C)c(NC(=O)c4cncc(-c5cccs5)c4)c3)cc2C(F)(F)F)CC1 [ALW-II-41-27]
- daily and ending weight loss ([1]; 20.0 mg/kg IP daily for 10 days, vs vehicle): no significant changes
- tolerability ([1]; 20.0 mg/kg IP once a day in mice): well tolerated
- IL-1β in whole-lung lysates [2]: No significant alterations
- IL-6 in whole-lung lysates [2]: No significant alterations
- TNF-α in whole-lung lysates [2]: No significant alterations
- Col1a1 mRNA expression (ratio to B2M) in lung [3]: no significant differences
- Fn mRNA expression (ratio to B2M) in lung [3]: no significant differences
- serum chemistry parameters other than creatinine [4]: no significant changes
- CBC parameters other than NEU and RBC [5]: no significant differences
- neutrophil (NEU) count [5, 7]: significantly higher
- red blood cell (RBC) count [5, 7]: significantly higher
- histology score (0 normal to 4+), lung, liver, and kidney (lung, liver, and kidney): 0
- solubility in water or saline [6]: lack of solubility
- inhibition of the Ephrin receptor EphB2 (EphB2): shown to inhibit
